Measurements reported in ChEMBL document CHEMBL1641448, “2-Hydroxycurcuminoid induces apoptosis of human tumor cells through the reactive oxygen species-mitochondria pathway” (2011).
Calls of active or inactive are those of the source. No cut-off for these calls is given here.

Experiments:
SW-620 [1] = experiment: Induction of ROS generation in human SW620 cells at 20 uM after 2 hrs relative to control; type: functional
Procedure, shortened: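 SW620 cells were treated for 2 h. Intracellular ROS was read fluorimetrically with the DCF-DA probe (excitation 485 nm, emission 535 nm) and compared with DMSO-treated cells.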

SW-620 [2] = experiment: Cytotoxicity against human SW620 cells after 48 hrs […]; type: functional; conditions: SW-620, 48 h
Procedure, shortened: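 SW620 human colorectal tumor cells were exposed to a range of concentrations for 48 h. Cells were counted and GI50 was derived from growth inhibition.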

HCT-116 = experiment: Cytotoxicity against human HCT116 cells after 48 hrs by WST1 assay; type: functional, cell-based
DLD-1 = experiment: Cytotoxicity against human DLD1 cells after 48 hrs by WST1 assay; type: functional, cell-based
SW-620 [3] = experiment: Induction of apoptosis in human SW620 cells assessed as late apoptotic cells at 10 uM by annexin-V/propidium iodide staining; type: functional
Procedure, shortened: (§1)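 SW620 cells were treated for 48 h with or without 1 mM NAC. Cells were stained with annexin V and propidium iodide, and the apoptotic distribution was determined by flow cytometry.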

SW-620 [4] = experiment: Induction of apoptosis in human SW620 cells assessed as late apoptotic cells at 20 uM by annexin-V/propidium iodide staining; type: functional; procedure, shortened: as §1
SW-620 [5] = experiment: Induction of apoptosis in human SW620 cells assessed as late apoptotic cells at 10 uM by annexin-V/propidium iodide staining in presence of N-acetyl-cysteine; type: functional; procedure, shortened: as §1
SW-620 [6] = experiment: Induction of apoptosis in human SW620 cells assessed as PARP degradation at 10 uM by fluorescence microscopy; type: functional, cell-based
SW-620 [7] = experiment: Induction of apoptosis in human SW620 cells assessed as caspase 3 activation at 10 uM by fluorescence microscopy; type: functional, cell-based
SW-620 [8] = experiment: Induction of apoptosis in human SW620 cells assessed as PARP degradation at 10 uM by fluorescence microscopy in presence of N-acetyl-cysteine; type: functional, cell-based
SW-620 [9] = experiment: Induction of apoptosis in human SW620 cells assessed as caspase 3 activation at 10 uM by fluorescence microscopy in presence of N-acetyl-cysteine; type: functional, cell-based
SW-620 [10] = experiment: Induction of apoptosis in human SW620 cells assessed as decrease in mitochondrial membrane potential after 6 to 12 hrs; type: functional, cell-based
Procedure, shortened: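 Mitochondrial membrane potential in SW620 cells was followed as the red:green ratio (A590:A520) over 6–12 h of treatment.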

SW-620 [11] = experiment: Induction of apoptosis in human SW620 cells assessed as release of mitochondrial cytochrome c release to cytosol upto 48 hrs; type: functional, cell-based
Procedure, shortened: (§2)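 SW620 cells were treated for the indicated time intervals. Cytosolic and membrane fractions were separated by subcellular fractionation, and Bax and cytochrome c levels in each fraction were read by Western blot.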

SW-620 [12] = experiment: Induction of apoptosis in human SW620 cells assessed as increase in translocation of Bax to cytosol upto 48 hrs; type: functional, cell-based; conditions: in the assay text read “to membrane fraction” for “to cytosol”; procedure, shortened: as §2
SW-620 [13] = experiment: Induction of cell cycle arrest in human SW620 cells assessed as accumulation at G2/M phase at 10 uM after 15 hrs by propidium iodide cytofluorimetric analysis; type: functional, cell-based
MCF-10A = experiment: Induction of cell cycle arrest in human MCF10A cells assessed as accumulation at G0/G1 phase at 10 uM after 15 hrs by propidium iodide cytofluorimetric analysis; type: functional, cell-based
[14] = tested on: MDA-MB-231 (Homo sapiens); experiment: Induction of apoptosis in human MDA-MB-231 cells assessed as change in cell morphology at 10 uM by fluorescence microscopy
[15] = tested on: MDA-MB-231 (Homo sapiens); experiment: Induction of apoptosis in human MDA-MB-231 cells assessed as change in cell morphology at 10 uM by fluorescence microscopy in presence of N-acetyl-cysteine
MDA-MB-231 = experiment: Induction of ROS generation in human MDA-MB-231 cells at 20 uM by fluorescence microscopy in presence of N-acetyl-cysteine; type: functional, cell-based

## CC(C)C(=O)/C=C/c1ccccc1O
SW-620 [1]
  fold change (FC): 1.5

## COc1cc(/C=C/C(=O)C(C)(C)C(=O)/C=C/c2ccc(O)c(OC)c2)ccc1O
SW-620 [2]
  GI50: 7 µM

## O=C(/C=C(O)/C=C/c1ccccc1O)/C=C/c1ccccc1O
SW-620 [1]
  fold change (FC): 1.5
SW-620 [2]
  GI50: 35 µM

## COc1cc(/C=C/C(=O)CC(=O)/C=C/c2ccc(O)c(OC)c2)ccc1O [CURCUMIN]
SW-620 [2]
  GI50: 32 µM

## CC(=O)/C=C/c1ccccc1O
SW-620 [1]
  fold change (FC): 1.5

## CC(=O)C(C)(C)C(=O)/C=C/c1ccccc1O
SW-620 [1]
  fold change (FC): 1.5
SW-620 [2]
  GI50: 40 µM

## CC(=O)/C=C(O)/C=C/c1ccccc1O
SW-620 [1]
  fold change (FC): 1.5

## CC(C)(C(=O)/C=C/c1ccccc1O)C(=O)/C=C/c1ccccc1O
SW-620 [1]
  fold change (FC): 1.5
SW-620 [2]
  GI50: 7 µM
HCT-116
  Activity: Active
DLD-1
  Activity: Active
SW-620 [3]
  Activity: 73.53%
SW-620 [4]
  Activity: 78.77%
SW-620 [5]
  Activity: 24.25%
SW-620 [6]
  Activity: Active
SW-620 [7]
  Activity: Active
SW-620 [8]
  Activity: inactive
SW-620 [9]
  Activity: inactive
SW-620 [10]
  Activity: Active
SW-620 [11]
  Activity: Active
SW-620 [12]
  Activity: Active
SW-620 [13]
  Activity: Active
MCF-10A
  Activity: Active
[14]
  Activity: Active
[15]
  Activity: inactive

## O=C/C=C/c1ccccc1O [2-HYDROXYCINNAMALDEHYDE]
SW-620 [1]
  fold change (FC): 1.5
SW-620 [2]
  GI50: 15 µM
MDA-MB-231
  Activity: inactive
